14-3-3 Bad PPI: disrupts binding of bovine 14-3-3 zeta to phospho-Bad peptide; TR-FRET 14-3-3zeta/Dy647-pBad peptide displacement, 1 h; P63103; actives 0.71% (n = 220,000); inhibition, % at 21.7 µM;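 active = inhibition above about 70%, limit read from the data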
EBV gp42 inh: inhibitors of Epstein-Barr virus glycoprotein 42 | Fluorescence polarization binding assay, mP read-out | actives 0.42% (n = 220,000) | Q1HVG2 | inhibition, % (tested at 21.74 µM)
RBBP9 inhibitor: human RBBP9 hydrolase inhibition; O75884; recombinant RBBP9, FP-Rh probe fluorescence polarization; actives 0.2% (n = 220,000); inhibition, % at 7.94 µM;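 active = inhibition above the campaign mean of all tested compounds plus 3 SD, cut at about 14% in these data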
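Test system: recombinant human RBBP9. Quantity: 2.5 µM RBBP9 dispensing solution, before mixing. Detection: FP readout at 525/598 nm. Reagent: Serine-hydrolase probe FP-Rh, 375 nM pre-mixing. Measure: % inhibition. Control set: DMSO-treated enzyme wells and wells lacking RBBP9. Buffer or medium: Tris-NaCl-Pluronic buffer, pH 8.0. Times: preincubation 30 min plus labeling 45 min at 25 °C.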
PKD1 inh: blocks activity of human protein kinase D1. Q15139. PKD1 kinase fluorescence polarization assay. inhibition, % (test concentration not listed). actives 0.056% (n = 200,000). AID 797
Target sequence (Q15139 whole entry, looked up): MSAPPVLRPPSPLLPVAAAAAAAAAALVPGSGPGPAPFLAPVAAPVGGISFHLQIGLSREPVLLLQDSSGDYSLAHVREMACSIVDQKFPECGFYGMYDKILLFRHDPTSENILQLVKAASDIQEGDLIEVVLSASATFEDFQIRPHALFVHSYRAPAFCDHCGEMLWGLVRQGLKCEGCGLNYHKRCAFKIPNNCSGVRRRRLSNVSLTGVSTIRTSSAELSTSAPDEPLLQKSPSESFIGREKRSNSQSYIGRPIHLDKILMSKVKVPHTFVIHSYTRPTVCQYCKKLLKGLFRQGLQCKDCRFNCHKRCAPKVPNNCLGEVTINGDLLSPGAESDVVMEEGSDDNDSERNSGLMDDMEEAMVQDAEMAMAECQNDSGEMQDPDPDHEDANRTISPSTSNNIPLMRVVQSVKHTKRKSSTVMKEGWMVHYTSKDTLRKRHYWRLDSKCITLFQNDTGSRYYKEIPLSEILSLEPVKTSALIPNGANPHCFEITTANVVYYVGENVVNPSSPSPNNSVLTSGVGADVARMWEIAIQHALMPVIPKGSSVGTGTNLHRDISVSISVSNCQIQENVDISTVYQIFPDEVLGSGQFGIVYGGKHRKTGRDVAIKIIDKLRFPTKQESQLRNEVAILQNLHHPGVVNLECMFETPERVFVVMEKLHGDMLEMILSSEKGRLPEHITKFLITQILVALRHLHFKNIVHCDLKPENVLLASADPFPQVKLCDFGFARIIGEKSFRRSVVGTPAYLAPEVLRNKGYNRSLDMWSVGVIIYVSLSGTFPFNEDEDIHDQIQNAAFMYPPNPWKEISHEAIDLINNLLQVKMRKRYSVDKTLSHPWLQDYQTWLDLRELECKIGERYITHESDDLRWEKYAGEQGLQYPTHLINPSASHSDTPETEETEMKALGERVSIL
eIF4E 4G PPI: blocks eIF4E binding to eIF4G | inhibition, % at 21.7 µM | P63073+Q04637 | actives 0.37% (n = 220,000) | TR-FRET eIF4E-eIF4GI(517-606) binding, 2 h;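 active = inhibition above about 30%, limit read from the data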
A number is an active result; - = inactive; . = not tested or not shown; + = active, no number; [ ] = dose if it differs, or a comment. This is a sample that favours compounds with a hit; in the whole collection about 1.6% have one here. Cut-off read from the data, not from the text of the source, unless noted: active = inhibition above about 50%; inactive = the rest.

SMILES | 14-3-3 Bad PPI | EBV gp42 inh | RBBP9 inhibitor | PKD1 inh | eIF4E 4G PPI
CC(C)(C)C(=O)NC(=S)Nc1ccc(F)cc1 | - | - | - | - | -
COc1ccc(-c2cc3ccccc3oc2=O)cc1NC(=O)c1ccc(Br)o1 | - | - | - | - | -
O=C(c1ccccc1)c1ccc(OCCCCN2CCCCC2)cc1 | 74 | - | - | - | -
CCCN1C(=O)c2cccc3c(N4CCCCC4)ccc(c23)C1=O | - | 80.0 | - | - | -
Cc1cc(/C(N)=N/OC(=O)Nc2ccc(Cl)cc2)no1 | - | - | - | . | -
CC1CN(C(=O)Nc2cccc(Cl)c2)C2(CCCCCC2)O1 (stereo unspecified) | - | - | - | - | -
Cc1ccc(C(=O)N/N=C/c2ccc(-c3ccccc3[N+](=O)[O-])o2)cn1 | - | - | - | - | -
CCCC[N+](CC#CCO)(CC#Cc1ccccc1)CCCC | - | - | - | . | -
CN(C)c1ccc(CNCCC2(O)CCOC(C)(C)C2)cc1 (stereo unspecified) | 75 | - | - | - | -
CCCSCC(=O)Nc1ncc2c(n1)-c1ccccc1CC2 | - | 60 | - | - | -
O=C(Cn1cnc2scc(-c3cccc([N+](=O)[O-])c3)c2c1=O)NCc1ccco1 | - | 66.2 | - | - | -
Nc1c(C(=O)NC2CC2)sc2nc3c(c(-c4ccco4)c12)CC/C3=C/c1ccco1 | - | 104.3 | - | - | -
O=C(CC1N=C(Cc2ccccc2)NNC1=O)N/N=C/c1ccc([N+](=O)[O-])cc1 (stereo unspecified) | - | - | - | - | -
CCOC(=O)c1c(CSc2ccc(C)cc2)oc2ccc(O)cc12 | - | - | - | - | -
COc1nc(OC)nc(N2CCC(C(=O)NCc3cccs3)CC2)n1 | 84 | - | - | - | -
COc1ccc(-c2cc3ccccc3oc2=O)cc1NC(=O)c1ccc([N+](=O)[O-])o1 | 80[fluorescence artefact?] | - | - | - | -
CCCS(=O)(=O)N1CCN(CC2CC3C=CC2C3)CC1 (stereo unspecified) | 71.9 | - | - | - | -
Cc1ccc(C(=O)Nc2cccc([N+](=O)[O-])c2)cc1S(=O)(=O)Nc1ccc(C(=O)O)cc1 | - | - | - | - | -
O=C(CN1CCOCC1)N/N=C/c1ccc(-c2cccc(Cl)c2Cl)o1 | 77.4 | - | - | . | -
CC(/C=N/NC(=O)c1cc(-c2cccn2C)n[nH]1)=C\c1ccccc1 | 94.7 | - | - | . | -
CCOc1ccc(-c2c(C#N)c(N)nc3sc(C(=O)c4ccccc4)c(N)c23)cc1 | - | 70 | - | . | -
O=C1/C(=C/C=C/c2ccco2)SC(=S)N1NS(=O)(=O)c1ccccc1 | 88.8 | - | - | . | 33.9
CC1=CC(=C2C=CC(=O)C=C2)C=C(C)N1C | - | - | - | . | -
CC(C)(C)C(=O)Nc1nc(C2CCCN2S(=O)(=O)c2ccc(Cl)cc2)cs1 (stereo unspecified) | 71 | - | - | - | -
c1ccc(-c2nnc3sc(-c4ccncc4)nn23)cc1 | - | - | - | - | -
SMILES | 14-3-3 Bad PPI | EBV gp42 inh | RBBP9 inhibitor | PKD1 inh | eIF4E 4G PPI
Cc1ncc([N+](=O)[O-])n1Cc1cccc2ccccc12 | - | 65.5 | - | - | -
COc1cc(CCC(=O)NNC(=O)c2ccc(C)cc2)cc(OC)c1OC | - | - | - | - | -
NN=C1c2cc([N+](=O)[O-])ccc2-c2ccc([N+](=O)[O-])cc21 | 76 | - | - | - | -
COC(=O)c1ncccc1SC | - | - | - | - | -
COc1ccc(CNC(=O)C2Cc3ccccc3CN2C(=O)c2ccco2)cc1 (stereo unspecified) | - | - | - | 105.1 | -
Cc1ccc(C)c(NC(=O)CCC(=O)OC(C(=O)c2ccccc2)c2ccccc2)c1 (stereo unspecified) | - | - | - | - | -
O=c1cc(CSc2ccccn2)c2ccccc2[nH]1 | 81[fluorescence artefact?] | - | - | - | -
CCOC(=O)C(NCCCCl)c1ccccc1 (stereo unspecified) | 73 | - | - | - | -
CC1Oc2ccccc2C=C1/C=C1/SC(N2CCOCC2)=NC1=O (stereo unspecified) | - | - | - | - | -
COc1ccc(N=C2S/C(=C\c3ccc(N4CCOCC4)o3)C(=O)N2CCc2c[nH]c3ccccc23)cc1 | - | - | - | - | -
COc1cccc(CNC(=O)CCC2CCCN(C(=O)C3CCOCC3)C2)c1 (stereo unspecified) | - | - | - | - | -
O=C(Cc1ccccn1)Nc1ccccc1 | 73.0[fluorescence artefact?] | - | - | - | -
N#CC1=C(O)C(c2ccccc2)n2c1nc(=O)c1ccccc12 (stereo unspecified) | 90.5 | - | - | - | -
COc1ccc(CCNC(=O)CCC(=O)Nc2nnc(C(C)C)s2)cc1OC | - | - | - | - | -
COC(=O)c1c(-c2ccccc2)c[nH]c1C | - | - | - | . | -
O=C(c1cccc(C(F)(F)F)c1)N1CCc2c([nH]c3ccccc23)C1C(F)(F)F (stereo unspecified) | - | - | - | . | -
O=S(=O)(c1ccc(Cl)cc1)N1CCC(N2CCOCC2)CC1 | 80.4 | - | - | - | -
O=C(CCNC(=O)c1ccco1)Nc1ccc(SC(F)F)cc1 | - | - | - | - | -
COc1ccc2c(Cl)c(C(=O)N/N=C/c3ccc4c(c3)OCO4)sc2c1 | 73[fluorescence artefact?] | - | - | - | -
COc1ccccc1Nc1nnc(SCC(=O)Nc2cc(C)on2)s1 | - | - | - | - | -
O=C(CN1CCCCC1)N1c2ccccc2CCc2ccccc21 | - | - | - | - | -
Cc1ccc(-c2nc3ncccn3c2NC(=O)C2CC2)cc1 | - | - | - | - | -
Cc1ccc(-c2cc(-c3ccc(C)o3)nc(N)c2C#N)cc1 | - | - | - | - | -
Cc1ccc(Nc2nnc(SC3CCOC3=O)s2)c(C)c1 (stereo unspecified) | 80 | - | - | - | -
COc1ccc2c(c1)c1nc3ccccc3nc1n2Cc1ccc(OC)c(OC)c1 | - | 59.2 | - | - | -
SMILES | 14-3-3 Bad PPI | EBV gp42 inh | RBBP9 inhibitor | PKD1 inh | eIF4E 4G PPI
CCOC(=O)C1CCCN(C(=O)COc2ccccc2O)C1 (stereo unspecified) | - | - | - | - | -
CSC1=N/C(=C\c2ccccc2F)C(=O)S1 | - | 99 | - | - | -
CC(=O)CC(=O)Nc1ncccn1 | - | - | - | - | -
Cc1cccc(NC(=O)CSc2nnnn2C)n1 | - | 75 | - | - | -
COCCNC(=S)N1CCC(C(=O)c2ccc3c(c2)OCCO3)CC1 | - | - | - | - | -
COc1nc(C)nc2c1sc(=S)n2C | - | - | - | - | -
Cc1cc(C)n(-c2ccc(C)c(Cl)c2)n1 | - | - | - | - | -
Cc1ccccc1CSc1nc2ccccc2c(=O)[nH]1 | - | - | - | - | -
O=C1N=c2ccccc2=C1c1sc(Nc2ccc(O)cc2)nc1O | 82.9 | 63.5 | - | - | 37.3
Cc1cc(/C=C(/C#N)c2nc3ccccc3[nH]2)c(C)n1-c1ccccc1C(=O)O | - | - | - | - | -
CSc1nc2cc(C)nn2c(-c2ccccc2)c1C#N | 94.3 | - | - | . | -
CC(=O)Oc1c(C(=O)c2nnc(C)o2)c(=O)n(C)c2ccccc12 | - | - | - | - | -
CCOC(=O)C1CCCN(Cc2ccccc2F)C1 (stereo unspecified) | 73 | - | - | - | -
